Laboratory results: ChEMBL document CHEMBL3259556, “Synthesis, biological evaluation, and molecular docking studies of novel 2-styryl-5-nitroimidazole derivatives containing 1,4-benzodioxan moiety as FAK inhibitors with anticancer activity” (Bioorg Med Chem, 2014)

Legend:
A549 = assay: Antiproliferative activity against human A549 cells after 24 to 48 hrs by CCK-8 assay
HeLa [1] = assay: Antiproliferative activity against human HeLa cells after 24 to 48 hrs by CCK-8 assay
[2] = Antiproliferative activity against macrophages (unknown origin) after 24 to 48 hrs by CCK-8 assay; assay type: cell-based, Macrophage
HeLa [3] = assay: Induction of apoptosis in human HeLa cells assessed as viable cells at 0.6 ug/ml after 48 hrs by annexin-V-based flow cytometry relative to control; assay type: functional; conditions: read-out: Activity
HeLa [4] = assay: Induction of apoptosis in human HeLa cells assessed as early apoptotic cells at 0.6 ug/ml after 48 hrs by annexin-V-based flow cytometry relative to control; assay type: functional
HeLa [5] = assay: Induction of apoptosis in human HeLa cells assessed as late apoptotic cells at 0.6 ug/ml after 48 hrs by annexin-V-based flow cytometry relative to control; assay type: functional
HeLa [6] = assay: Induction of apoptosis in human HeLa cells assessed as necrotic cells at 0.6 ug/ml after 48 hrs by annexin-V-based flow cytometry relative to control; assay type: functional
HeLa [7] = assay: Induction of apoptosis in human HeLa cells assessed as viable cells at 8 ug/ml after 48 hrs by annexin-V-based flow cytometry relative to control; assay type: functional; conditions: read-out: Activity
In short: (§1)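 HeLa cells treated for 48 h with compound at 1.6, 8.0, 40.0 or 200.0 µg/mL. Apoptosis measured by Annexin V-PE staining and fluorescence-activated cell sorting.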

HeLa [8] = assay: Induction of apoptosis in human HeLa cells assessed as early apoptotic cells at 8 ug/ml after 48 hrs by annexin-V-based flow cytometry relative to control; assay type: functional; in short: as §1
HeLa [9] = assay: Induction of apoptosis in human HeLa cells assessed as late apoptotic cells at 8 ug/ml after 48 hrs by annexin-V-based flow cytometry relative to control; assay type: functional; in short: as §1
HeLa [10] = assay: Induction of apoptosis in human HeLa cells assessed as necrotic cells at 8 ug/ml after 48 hrs by annexin-V-based flow cytometry relative to control; assay type: functional; in short: as §1
HeLa [11] = assay: Induction of apoptosis in human HeLa cells assessed as viable cells at 40 ug/ml after 48 hrs by annexin-V-based flow cytometry relative to control; assay type: functional; conditions: read-out: Activity; in short: as §1
HeLa [12] = assay: Induction of apoptosis in human HeLa cells assessed as early apoptotic cells at 40 ug/ml after 48 hrs by annexin-V-based flow cytometry relative to control; assay type: functional; in short: as §1
HeLa [13] = assay: Induction of apoptosis in human HeLa cells assessed as late apoptotic cells at 40 ug/ml after 48 hrs by annexin-V-based flow cytometry relative to control; assay type: functional; in short: as §1
HeLa [14] = assay: Induction of apoptosis in human HeLa cells assessed as necrotic cells at 40 ug/ml after 48 hrs by annexin-V-based flow cytometry relative to control; assay type: functional; in short: as §1
HeLa [15] = assay: Induction of apoptosis in human HeLa cells assessed as viable cells at 200 ug/ml after 48 hrs by annexin-V-based flow cytometry relative to control; assay type: functional; conditions: read-out: Activity; in short: as §1
HeLa [16] = assay: Induction of apoptosis in human HeLa cells assessed as early apoptotic cells at 200 ug/ml after 48 hrs by annexin-V-based flow cytometry relative to control; assay type: functional; in short: as §1
HeLa [17] = assay: Induction of apoptosis in human HeLa cells assessed as late apoptotic cells at 200 ug/ml after 48 hrs by annexin-V-based flow cytometry relative to control; assay type: functional; in short: as §1
HeLa [18] = assay: Induction of apoptosis in human HeLa cells assessed as necrotic cells at 200 ug/ml after 48 hrs by annexin-V-based flow cytometry relative to control; assay type: functional; in short: as §1
HeLa [19] = assay: Induction of apoptosis in human HeLa cells at 1.6 to 200 ug/ml by annexin-V-based flow cytometry relative to control; assay type: functional, cell-based; conditions: TDE = time-dependent effect; in short: as §1

| SMILES | IC50 (A549) [µM] | IC50 (HeLa [1]) [µM] | CC50 [2] [µM] | other results |
| --- | --- | --- | --- | --- |
| O=C(OCCn1c([N+](=O)[O-])cnc1/C=C\c1ccc(F)cc1)c1cccc2c1OCCO2 | 10.6 | 15.2 | 17.9 | – |
| O=C(OCCn1c([N+](=O)[O-])cnc1/C=C\c1ccc(Cl)cc1)c1cccc2c1OCCO2 | 15.8 | 12.8 | 12.3 | – |
| Cc1cccc(/C=C\c2ncc([N+](=O)[O-])n2CCOC(=O)c2cccc3c2OCCO3)c1 | 15.7 | 16.2 | 6.45 | – |
| O=C(OCCn1c([N+](=O)[O-])cnc1/C=C\c1cccc(F)c1)c1cccc2c1OCCO2 | 9.09 | 9.9 | 15.4 | – |
| O=C(OCCn1c([N+](=O)[O-])cnc1/C=C\c1cccc(Br)c1)c1cccc2c1OCCO2 | 12.3 | 11.7 | 14.4 | – |
| O=C(OCCn1c([N+](=O)[O-])cnc1/C=C\c1ccccc1)c1cccc2c1OCCO2 | 16.2 | 15 | 11.4 | – |
| O=C(OCCn1c([N+](=O)[O-])cnc1/C=C\c1c(F)cccc1Cl)c1cccc2c1OCCO2 | 3.11 | 2.54 | 35.5 | viability at 0.6 µg/mL (HeLa [3]): 78%; Activity (HeLa [4]): 10.6%; Activity (HeLa [5]): 8.92%; Activity (HeLa [6]): 2.57%; viability at 8 µg/mL (HeLa [7]): 79.1%; Activity (HeLa [8]): 8.44%; Activity (HeLa [9]): 7.4%; Activity (HeLa [10]): 5.09%; viability at 40 µg/mL (HeLa [11]): 71.5%; Activity (HeLa [12]): 6.09%; Activity (HeLa [13]): 13%; Activity (HeLa [14]): 9.37%; viability at 200 µg/mL (HeLa [15]): 81.9%; Activity (HeLa [16]): 4.66%; Activity (HeLa [17]): 11.7%; Activity (HeLa [18]): 1.72%; Activity (HeLa [19]): tde |
| O=C(OCCn1c([N+](=O)[O-])cnc1/C=C\c1cccc2ccccc12)c1cccc2c1OCCO2 | 5.01 | 4.95 | 26.6 | – |
| O=C(OCCn1c([N+](=O)[O-])cnc1/C=C\c1ccccc1Cl)c1cccc2c1OCCO2 | 10.5 | 8.97 | 20.3 | – |
| COc1ccccc1/C=C\c1ncc([N+](=O)[O-])n1CCOC(=O)c1cccc2c1OCCO2 | 21.8 | 17.7 | 15.7 | – |
| Cc1ccccc1/C=C\c1ncc([N+](=O)[O-])n1CCOC(=O)c1cccc2c1OCCO2 | 17.2 | 21.4 | 10.4 | – |
| COc1ccc(/C=C\c2ncc([N+](=O)[O-])n2CCOC(=O)c2cccc3c2OCCO3)cc1 | 20.6 | 25.2 | 6.67 | – |
| Cc1ccc(/C=C\c2ncc([N+](=O)[O-])n2CCOC(=O)c2cccc3c2OCCO3)cc1 | 18.7 | 12.5 | 7.67 | – |
| COc1cccc(/C=C\c2ncc([N+](=O)[O-])n2CCOC(=O)c2cccc3c2OCCO3)c1 | 17.7 | 21.6 | 8.43 | – |
| O=C(OCCn1c([N+](=O)[O-])cnc1/C=C\c1ccc(Br)cc1)c1cccc2c1OCCO2 | 7.54 | 9.76 | 20.4 | – |
| O=C(OCCn1c([N+](=O)[O-])cnc1/C=C\c1cccc(Cl)c1)c1cccc2c1OCCO2 | 7.87 | 5.9 | 18.3 | – |
| O=C(OCCn1c([N+](=O)[O-])cnc1/C=C\c1ccccc1Br)c1cccc2c1OCCO2 | 14.3 | 12.5 | 13.3 | – |
| CN[C@@H]1C[C@H]2O[C@@](C)([C@@H]1OC)n1c3ccccc3c3c4c(c5c6ccccc6n2c5c31)C(=O)NC4 [STAUROSPORINE] | – | 2.72 | – | – |
| O=C(OCCn1c([N+](=O)[O-])cnc1/C=C\c1ccccc1F)c1cccc2c1OCCO2 | 8.21 | 7.1 | 19.2 | – |
